Experimental data from ChEMBL document CHEMBL1126020, “Potent non-6-fluoro-substituted quinolone antibacterials: synthesis and biological activity” (1992).
Values after ≈ are worked out from the molar mass of the structure shown.

Legend:
Assay type in all cases: functional
Escherichia coli = test: In vitro antimicrobial activity against strain Escherichia coli 15119
Summary of the method: (§1)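 MICs by serial 2-fold broth dilution in nutrient broth. Inoculum adjusted to 10^6 CFU/mL, with compounds tested from 0.0005 to 250 μg/mL. Plates incubated 18 h at 37 °C. MIC taken as the lowest concentration preventing visible bacterial growth.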

Streptococcus pneumoniae = test: In vitro antimicrobial activity against strain Streptococcus pneumoniae 9585; summary of the method: as §1
Klebsiella pneumoniae = test: In vitro antimicrobial activity against strain Klebsiella pneumoniae 9664; summary of the method: as §1
Enterobacter cloacae = test: In vitro antimicrobial activity against strain Enterobacter cloacae 9656
Proteus mirabilis = test: In vitro antimicrobial activity against strain Proteus mirabilis 9900; summary of the method: as §1
Enterococcus faecalis = test: In vitro antimicrobial activity against strain Enterococcus faecalis 9809; summary of the method: as §1
Morganella morganii = test: In vitro antimicrobial activity against strain Morganella morganii 15153; summary of the method: as §1
Pseudomonas aeruginosa = test: In vitro antimicrobial activity against strain Pseudomonas aeruginosa 9843; summary of the method: as §1
Staphylococcus aureus = test: In vitro antimicrobial activity against strain Staphylococcus aureus 9537; summary of the method: as §1

Row | Structure (SMILES) | MIC (Escherichia coli) [µg/mL] | MIC (Streptococcus pneumoniae) [µg/mL] | MIC (Klebsiella pneumoniae) [µg/mL] | MIC (Enterobacter cloacae) [µg/mL] | MIC (Proteus mirabilis) [µg/mL] | MIC (Enterococcus faecalis) [µg/mL] | MIC (Morganella morganii) [µg/mL] | MIC (Pseudomonas aeruginosa) [µg/mL] | MIC (Staphylococcus aureus) [µg/mL]
1 | NC1CCN(c2ccc3c(=O)c(C(=O)O)cn(C4CC4)c3c2F)C1 (stereo not given) | 0.008 (≈ 0.0241 µM) | 0.5 (≈ 1.51 µM) | 0.016 (≈ 0.0483 µM) | 0.03 (≈ 0.0905 µM) | 0.03 (≈ 0.0905 µM) | 0.25 (≈ 0.754 µM) | 0.016 (≈ 0.0483 µM) | 0.25 (≈ 0.754 µM) | 0.03 (≈ 0.0905 µM)
2 | NC1CCN(c2c(F)cc3c(=O)c(C(=O)O)cn(C4CC4)c3c2F)C1 (stereo not given) | 0.008 (≈ 0.0229 µM) | 0.03 (≈ 0.0859 µM) | 0.03 (≈ 0.0859 µM) | 0.016 (≈ 0.0458 µM) | 0.016 (≈ 0.0458 µM) | 2 (≈ 5.73 µM) | 0.016 (≈ 0.0458 µM) | 0.13 (≈ 0.372 µM) | 0.008 (≈ 0.0229 µM)
3 | O=C(O)c1cn(C2CC2)c2cc(N3CCNCC3)c(F)cc2c1=O [CIPROFLOXACIN] | – | 0.25 (≈ 0.754 µM) | 0.06 (≈ 0.181 µM) | – | 0.008 (≈ 0.0241 µM) | 0.5 (≈ 1.51 µM) | 0.08 (≈ 0.241 µM) | – | 0.06 (≈ 0.181 µM)
4 | NC1CCN(c2cc(F)c3c(=O)c(C(=O)O)cn(C4CC4)c3c2F)C1 (stereo not given) | 0.06 (≈ 0.172 µM) | 4 (≈ 11.5 µM) | 0.13 (≈ 0.372 µM) | 0.06 (≈ 0.172 µM) | 0.13 (≈ 0.372 µM) | 4 (≈ 11.5 µM) | 0.06 (≈ 0.172 µM) | 2 (≈ 5.73 µM) | 0.13 (≈ 0.372 µM)

Next, values leading:

Row | MIC (Escherichia coli) [µg/mL] | MIC (Streptococcus pneumoniae) [µg/mL] | MIC (Klebsiella pneumoniae) [µg/mL] | MIC (Enterobacter cloacae) [µg/mL] | MIC (Proteus mirabilis) [µg/mL] | MIC (Enterococcus faecalis) [µg/mL] | MIC (Morganella morganii) [µg/mL] | MIC (Pseudomonas aeruginosa) [µg/mL] | MIC (Staphylococcus aureus) [µg/mL] | Structure (SMILES)
5 | 0.13 (≈ 0.392 µM) | 4 (≈ 12.1 µM) | 0.5 (≈ 1.51 µM) | 0.13 (≈ 0.392 µM) | 0.5 (≈ 1.51 µM) | 16 (≈ 48.3 µM) | 0.25 (≈ 0.754 µM) | 4 (≈ 12.1 µM) | 1 (≈ 3.02 µM) | NC1CCN(c2cc(F)c3c(=O)c(C(=O)O)cn(C4CC4)c3c2)C1 (stereo not given)
6 | 0.008 (≈ 0.0255 µM) | 2 (≈ 6.38 µM) | 0.06 (≈ 0.191 µM) | 0.13 (≈ 0.415 µM) | 0.13 (≈ 0.415 µM) | 4 (≈ 12.8 µM) | 0.13 (≈ 0.415 µM) | 0.5 (≈ 1.6 µM) | 0.25 (≈ 0.798 µM) | NC1CCN(c2ccc3c(=O)c(C(=O)O)cn(C4CC4)c3c2)C1 (stereo not given)
7 | 0.004 (≈ 0.0121 µM) | 0.13 (≈ 0.392 µM) | 0.03 (≈ 0.0905 µM) | 0.004 (≈ 0.0121 µM) | 0.03 (≈ 0.0905 µM) | 0.25 (≈ 0.754 µM) | 0.016 (≈ 0.0483 µM) | 0.25 (≈ 0.754 µM) | 0.03 (≈ 0.0905 µM) | NC1CCN(c2cc3c(cc2F)c(=O)c(C(=O)O)cn3C2CC2)C1 (stereo not given)
